Key:
Format in all cases: functional
BT-549 = test: Cytotoxicity against human BT549 cells after 48 hrs by SRB assay; conditions: BT-549, 48 h
Summary of the method: (§1)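 NCI 60-panel five-dose screen. Cells in RPMI 1640 with 5% FBS and 2 mM L-glutamine, plated at 5000–40,000 cells/well by doubling time, preincubated 24 h at 37 °C/5% CO2. Drug from DMSO stock added at 0.01, 0.1, 1, 10 and 100 µM, then 48 h. TCA fixation, SRB stain, absorbance at 515 nm, time-zero plates included. GI50 = 50% reduction in net protein increase versus control.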

HCC 2998 = test: Cytotoxicity against human HCC2998 cells after 48 hrs by SRB assay; conditions: HCC 2998, 48 h; summary of the method: as §1
CCRF-CEM = test: Cytotoxicity against human CCRF-CEM cells after 48 hrs by SRB assay; summary of the method: as §1
HCT-116 = test: Cytotoxicity against human HCT116 cells after 48 hrs by SRB assay; conditions: HCT-116, 48 h; summary of the method: as §1
SR = test: Cytotoxicity against human SR cells after 48 hrs by SRB assay
Summary of the method: (§2)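 NCI 60-panel five-dose screen. Cells in RPMI 1640 with 5% FBS and 2 mM L-glutamine are plated at 5000–40,000 cells/well by doubling time and preincubated 24 h at 37 °C in 5% CO2. Drug in DMSO is tested at 0.01, 0.1, 1, 10 and 100 μM for 48 h. Cells are TCA-fixed, stained with SRB and read at 515 nm. GI50 is the concentration giving 50% reduction in net protein increase relative to time-zero and control plates.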

SN12C = test: Cytotoxicity against human SN12C cells after 48 hrs by SRB assay; summary of the method: as §2
[1] = read-out: LC50 (the source's name)

## NC(=O)Nc1ccc2ncnc(Nc3ccc(Cl)cc3)c2c1
BT-549
  GI50: 18.2 µM
  TGI: 79.3 µM
BT-549; [1]
  CC50: > 100 µM
HCC 2998
  GI50: 37.6 µM
  TGI: > 100 µM
HCC 2998; [1]
  CC50: > 100 µM
CCRF-CEM
  GI50: 16.4 µM
  TGI: > 100 µM
CCRF-CEM; [1]
  CC50: > 100 µM
HCT-116
  GI50: 24.9 µM
  TGI: > 100 µM
HCT-116; [1]
  CC50: > 100 µM
SR
  GI50: 19.1 µM
  TGI: 75.6 µM
SR; [1]
  CC50: > 100 µM
SN12C
  GI50: 11.1 µM
  TGI: 50 µM
SN12C; [1]
  CC50: > 100 µM

— ChEMBL document CHEMBL2346534, “Design, synthesis and in vitro anti-proliferative activity of 4,6-quinazolinediamines as potent EGFR-TK inhibitors” (Eur J Med Chem, 2013)
